# Results from different studies.
# Each line is one published result; the experiments were not run side by side.
# Cell line: A549
# Read-out: cell growth or viability
Compound,test,conditions,IC50 [µM]
O=C(O)c1ccc2c(c1)nc(Nc1cccc(Cl)c1)c1ccncc12,crystal violet,48 h,10.5
Cc1nc(Nc2ccc3c(c2)/C(=C/c2ccccc2C)C(=O)N3)c2ccccc2n1,MTT,,18.2
O=C(C=Cc1ccccc1)Nc1cc(-c2ccnc(N3CCOCC3)c2)ccn1,MTT,72 h,0.444
COc1cc2ncnc(Nc3ccc4c(c3)/C(=C/c3cccc(Cl)c3)C(=O)N4C)c2cc1OC,MTT,,9.19
Cc1ccc2c(-c3cc4c(CNCc5cccnc5)cnc(C)c4o3)cc(=O)oc2c1C,MTT,72 h,36.4
C=C(F)C(=O)N1CCN(c2nc(OC[C@@H]3CCCN3C)nc3c2CCN(c2cccc4cccc(Cl)c24)C3)C[C@@H]1CC#N,ATP luminescence,,2.17
Cc1ccc2c(-c3cc4c(CN5CCN(Cc6ccccn6)CC5)cnc(C)c4o3)cc(=O)oc2c1,MTT,72 h,43.1
Cc1nc(Nc2ccc3c(c2)/C(=C/c2ccccc2)C(=O)N3Cc2ccccc2)c2ccccc2n1,MTT,,44.7
C=CC(=O)N1CCN(c2nc(=O)n(-c3c(C)ccnc3C(C)C)c3nc(-c4c(O)cccc4F)c(F)cc23)[C@@H](C)C1,ATP luminescence,,> 10
C[C@H](CCC(=O)O)[C@H]1CC[C@H]2[C@@H]3CC[C@@H]4C[C@H](O)CC[C@]4(C)[C@H]3CC[C@]12C,MTT,72 h,70
C=CC(=O)Nc1cc(Nc2nccc(-c3cn(C)c4ccccc34)n2)c(OC)cc1N(C)CCN(C)C,MTT,72 h,28.2
CNC(=O)c1cc(Oc2ccc(NC(=O)Nc3ccc(Cl)c(C(F)(F)F)c3)cc2)ccn1,MTT,72 h,5.58
CN(C)C/C=C/C(=O)Nc1cc2c(Nc3ccc(F)c(Cl)c3)ncnc2cc1O[C@H]1CCOC1,MTT,72 h,48.5
Cc1nc(Nc2ccc3c(c2)/C(=C/c2ccccc2Cl)C(=O)N3)c2ccccc2n1,MTT,,5.67
